Reference: ChEMBL document CHEMBL1154049, “A versatile photoactivatable probe designed to label the diphosphate binding site of farnesyl diphosphate utilizing enzymes” (Bioorg Med Chem, 2009)
Calls of active or inactive are those of the source. The calls are words filed in the database; no cut-off is given here.

Experiments:
[1] = target: T1, Protein farnesyltransferase/geranylgeranyltransferase type-1 subunit alpha (Saccharomyces cerevisiae S288c, UniProt P29703); assay: Inhibition of Saccharomyces cerevisiae protein farnesyltransferase assessed as farnesylation of N-dansyl-GCVIA
T1 sequence (P29703 whole entry): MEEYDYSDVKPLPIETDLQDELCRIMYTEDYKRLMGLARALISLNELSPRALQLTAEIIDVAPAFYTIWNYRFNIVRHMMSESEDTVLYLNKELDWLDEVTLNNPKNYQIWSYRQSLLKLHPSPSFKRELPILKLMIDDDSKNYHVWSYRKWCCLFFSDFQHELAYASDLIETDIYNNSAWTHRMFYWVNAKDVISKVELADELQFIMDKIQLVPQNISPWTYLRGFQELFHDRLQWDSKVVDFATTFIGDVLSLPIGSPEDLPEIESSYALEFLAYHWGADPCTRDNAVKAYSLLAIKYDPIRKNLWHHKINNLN
Method in brief: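 Purified ScPFTase at 5.0 nM; continuous fluorescence assay following dansyl fluorescence rise as N-dansyl-GCVIA (2.4 µM) is prenylated. For IC50, FPP fixed at 2.4 µM, inhibitor 0–20 µM, duplicates, direct fit of rate vs inhibitor concentration. For KI, 4×6 grid of duplicates with FPP at 1, 2, 5, 7.0 µM and inhibitor 0–2 µM; initial velocities, Eadie-Hofstee plot.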

[2] = target: T2, Protein farnesyltransferase/geranylgeranyltransferase type-1 subunit alpha (Saccharomyces cerevisiae S288c) (UniProt P29703); assay: Binding affinity to Saccharomyces cerevisiae protein farnesyltransferase assessed as enzyme alpha subunit photolabeling at 29 uM by SDS-PAGE based phosphor imaging analysis; conditions: tested as the 32P-labelled form
T2 sequence (whole entry): T1 sequence (P29703 whole entry)
Method in brief: (§1)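 Purified enzyme (50 µg/mL) in 52 mM Tris·HCl pH 7.0, 5.8 mM DTT, 12 mM MgCl2, 12 µM ZnCl2, 25 mM NH4HCO3 with [32P]probe 29 µM; irradiated 350 nm, 6 h, 4 °C; protection runs add FPP 100 µM final. SDS loading buffer, 70 °C 20 min, 12% Tris-Tricine SDS-PAGE, Coomassie stain, phosphorimaging.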

[3] = target: T2, Protein farnesyltransferase/geranylgeranyltransferase type-1 subunit alpha (Saccharomyces cerevisiae S288c); assay: Binding affinity to Saccharomyces cerevisiae protein farnesyltransferase assessed as photolabeling at 29 uM by SDS-PAGE based phosphor imaging analysis in presence of excess farnesyl diphosphate; conditions: tested as the 32P-labelled form; method in brief: as §1
[4] = target: T2, Protein farnesyltransferase/geranylgeranyltransferase type-1 subunit alpha (Saccharomyces cerevisiae S288c); assay: Activity at Saccharomyces cerevisiae protein farnesyltransferase upto 200 uM by continuous fluorescence assay
Method in brief: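 Purified yeast PFTase; continuous fluorescence read-out of dansyl signal increase on prenylation of N-dansyl-GCVIA acceptor, with analogue replacing FPP at up to 200 µM.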

[5] = target: T2, Protein farnesyltransferase/geranylgeranyltransferase type-1 subunit alpha (Saccharomyces cerevisiae S288c); assay: Binding affinity to Saccharomyces cerevisiae protein farnesyltransferase assessed as photolabeling at 29 uM by SDS-PAGE based phosphor imaging analysis in absence of UV irradiation; conditions: tested as the 32P-labelled form
[6] = target: T2, Protein farnesyltransferase/geranylgeranyltransferase type-1 subunit alpha (Saccharomyces cerevisiae S288c); assay: Binding affinity to Saccharomyces cerevisiae protein farnesyltransferase assessed as enzyme beta subunit photolabeling at 29 uM by SDS-PAGE based phosphor imaging analysis; conditions: tested as the 32P-labelled form; method in brief: as §1
[7] = target: T3, Farnesyl diphosphate synthase (Escherichia coli K-12) (UniProt P22939); assay: Binding affinity to Escherichia coli farnesyl diphosphate synthase assessed as photolabeling at 29 uM by SDS-PAGE based phosphor imaging analysis; conditions: tested as the 32P-labelled form; method in brief: as §1
T3 sequence (whole entry): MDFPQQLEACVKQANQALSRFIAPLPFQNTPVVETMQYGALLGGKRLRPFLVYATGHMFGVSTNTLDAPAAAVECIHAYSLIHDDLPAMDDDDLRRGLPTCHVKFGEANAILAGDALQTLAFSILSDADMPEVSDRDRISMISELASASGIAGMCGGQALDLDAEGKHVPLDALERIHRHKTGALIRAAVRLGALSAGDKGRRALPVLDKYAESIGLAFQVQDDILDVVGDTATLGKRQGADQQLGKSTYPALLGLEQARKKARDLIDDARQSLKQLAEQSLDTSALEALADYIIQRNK

Drosophila melanogaster [8] = assay: Binding affinity to Drosophila melanogaster farnesyl diphosphate synthase assessed as photolabeling at 29 uM by SDS-PAGE based phosphor imaging analysis in presence of excess farnesyl diphosphate; conditions: tested as the 32P-labelled form; method in brief: as §1
[9] = target: T3, Farnesyl diphosphate synthase (Escherichia coli K-12); assay: Binding affinity to Escherichia coli farnesyl diphosphate synthase assessed as photolabeling at 29 uM by SDS-PAGE based phosphor imaging analysis in presence of excess farnesyl diphosphate; conditions: tested as the 32P-labelled form; method in brief: as §1
Drosophila melanogaster [10] = assay: Binding affinity to Drosophila melanogaster farnesyl diphosphate synthase assessed as photolabeling at 29 uM by SDS-PAGE based phosphor imaging analysis in absence of UV irradiation; conditions: tested as the 32P-labelled form
Nostoc [11] = assay: Binding affinity to Nostoc PCC 7120 sesquiterpene synthase assessed as photolabeling at 29 uM by SDS-PAGE based phosphor imaging analysis in presence of excess farnesyl diphosphate; conditions: tested as the 32P-labelled form; method in brief: as §1
[12] = target: T3, Farnesyl diphosphate synthase (Escherichia coli K-12); assay: Binding affinity to Escherichia coli farnesyl diphosphate synthase assessed as photolabeling at 29 uM by SDS-PAGE based phosphor imaging analysis in absence of UV irradiation; conditions: tested as the 32P-labelled form
Nostoc [13] = assay: Binding affinity to Nostoc PCC 7120 sesquiterpene synthase assessed as photolabeling at 29 uM by SDS-PAGE based phosphor imaging analysis; conditions: tested as the 32P-labelled form; method in brief: as §1
Drosophila melanogaster [14] = assay: Binding affinity to Drosophila melanogaster farnesyl diphosphate synthase assessed as photolabeling at 29 uM by SDS-PAGE based phosphor imaging analysis; conditions: tested as the 32P-labelled form; method in brief: as §1
Nostoc [15] = assay: Inhibition of Nostoc PCC 7120 sesquiterpene synthase in presence of farnesyl diphosphate
Method in brief: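 Purified cyclase (10 µg) in 200 µL 10 mM Tris·HCl pH 8.0, 10 mM MgCl2, 1.0 mM 2-mercaptoethanol with probe and/or FPP (50, 100 or 200 µM), sealed vial, 18 h at 25 °C; headspace sampled 10 min by SPME, GC/MS analysis of sesquiterpene product.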

Nostoc [16] = assay: Substrate activity at Nostoc PCC 7120 sesquiterpene synthase in absence of farnesyl diphosphate; conditions: tested as the 32P-labelled form

Row | SMILES | IC50 [1] [nM] | Ki [1] [nM] | Activity [2] | Activity [3] | Activity [4] | Activity [5] | Activity [6] | Activity [7] | Activity (Drosophila melanogaster [8]) | Activity [9] | Activity (Drosophila melanogaster [10]) | Activity (Nostoc [11]) | Activity [12] | Activity (Nostoc [13]) | Activity (Drosophila melanogaster [14]) [%] | inhibition (Nostoc [15]) | Activity (Nostoc [16])
1 | C/C(=C\COP(=O)(O)OP(=O)(O)O)COCc1cccc(C(=O)c2ccccc2)c1 | 3400 | 610 |  |  |  |  |  |  |  |  |  |  |  |  |  |  | 
2 | CC(C)=CCC/C(C)=C/CC/C(C)=C/COP(=O)(O)OP(=O)(O)Cc1cccc(C(=O)c2ccccc2)c1 | 5800 |  | inactive | inactive | inactive | inactive | Active |  |  |  |  |  |  |  |  |  | 
3 | C/C(=C\COP(=O)(O)OP(=O)(O)O)CC/C=C(\C)COC(=O)[C-]([N+]#N)C(F)(F)F | 720 | 200 |  |  |  |  |  |  |  |  |  |  |  |  |  |  | 
4 | CC(C)=CCC/C(C)=C/CC/C(C)=C/COP(=O)(O)OP(=O)(O)Cc1ccc(C(=O)c2ccccc2)cc1 | 3000 | 480 | inactive | inactive | inactive | inactive | Active | Active | inactive | inactive | inactive | inactive | inactive | Active | 46 | inactive | Active
